This note sets out measurements from ChEMBL document CHEMBL3286242, “Design, synthesis and biological evaluation of arylcinnamide hybrid derivatives as novel anticancer agents” (Eur J Med Chem, 2014).

The subject of data set [1] is HeLa. As to the kind of experiment: Cytotoxicity against human HeLa cells assessed as growth inhibition after 72 hrs by MTT assay. The format is functional, cell-based. In general terms: Tetrazolium dyes change colour on reduction, which living cells bring about.
The next data set deals with HT-29. As to the kind of experiment: Cytotoxicity against human HT-29 cells assessed as growth inhibition after 72 hrs by MTT assay. The following applies: HT-29, 72 h. In kind it is functional, cell-based.
For data set [2], the system named is LoVo. As to the kind of experiment: Cytotoxicity against human LoVo cells assessed as growth inhibition after 72 hrs by MTT assay. In kind it is functional, cell-based.
The test system of data set [3] is CCRF-CEM. As to the kind of experiment: Cytotoxicity against human CEM cells assessed as growth inhibition after 72 hrs by MTT assay. In kind it is functional, cell-based.
In the next data set the test system is Jurkat. As to the kind of experiment: Cytotoxicity against human Jurkat cells assessed as growth inhibition after 72 hrs by MTT assay. The format is functional, cell-based.
Data set [4] is described as follows: Cytotoxicity against human SEM cells assessed as growth inhibition after 72 hrs by MTT assay. The format is functional, cell-based.
The next data set deals with MCF7. Nature of the data set: Cytotoxicity against human MCF7 cells assessed as growth inhibition after 72 hrs by MTT assay. The format is functional, cell-based. The following applies: MCF7, 72 h.
Data set [5] relates to PBMC. As to the kind of experiment: Cytotoxicity against human resting PBMC assessed as growth inhibition after 72 hrs by MTT assay. In kind it is cell-based. The method in brief:
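Healthy-donor PBMC from Lymphoprep gradient, rested overnight in RPMI-1640/10% FBS; non-adherent cells at 5 × 10^5 cells/mL without PHA, treated 72 h with varying concentrations; viability by MTT; IC50 mean ± SEM, three separate experiments.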

For data set [6], the system named is PBMC. As to the kind of experiment: Cytotoxicity against human PHA-stimulated PBMC assessed as growth inhibition after 72 hrs by MTT assay. The format is functional, cell-based.
A short description of data set [7]: Selectivity ratio of IC50 for human resting PBMC to IC50 for human Jurkat cells. The format is ADME, cell-based. The conditions noted are these: resting PBMC versus Jurkat cells, read-out: Ratio IC50.
Data set [8] can be described thus: Selectivity ratio of IC50 for human resting PBMC to IC50 for human CEM cells. The following applies: resting PBMC versus CEM cells, read-out: Ratio IC50. In kind it is ADME, cell-based, CCRF-CEM.
A short description of data set [9]: Cytotoxicity against human LoVo/DX cells assessed as growth inhibition after 72 hrs by MTT assay. The format is functional, cell-based.
Data set [10] is described as follows: Cytotoxicity against human CEM/VBL100 cells assessed as growth inhibition after 72 hrs by MTT assay. The format is functional, cell-based. The conditions noted are these: CEM/VBL100, 72 h.
The subject of data set [11] is LoVo. As to the kind of experiment: Resistance ratio of IC50 for human LoVo/DX cells to IC50 for human LoVo cells. The format is functional. The procedure, abridged:
(§1)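 Ratio of IC50 in resistant line to IC50 in parental line (CEMVbl-100/CEM; LoVoDoxo/LoVo), each IC50 from 72 h MTT dose–response curves, ≥3 independent experiments.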

For data set [12], the system named is CCRF-CEM. As to the kind of experiment: Resistance ratio of IC50 for human CEM/VBL100 cells to IC50 for human CEM cells. In kind it is functional. The procedure, abridged:
as §1

A further data set addresses Tubulin (Bos taurus) (UniProt Q6B856+Q862L2+Q862F3). As to the kind of experiment: Inhibition of bovine brain tubulin polymerization at 20 uM by turbidimetry. The method in brief:
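Purified bovine brain tubulin (10 μM) preincubated with compound in glutamate buffer at 30 °C, cooled to 0 °C, GTP added, then warmed to 30 °C in cuvettes; assembly followed turbidimetrically; concentrations up to 20 μM.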

Data set [13] concerns HeLa. Nature of the data set: Induction of apoptosis in human HeLa cells assessed as increase in Bid protein expression at 1 uM after 24 hrs by Western blotting analysis. The format is functional, cell-based. (In general: Immunoblotting shows a protein as a band on a membrane.)
In data set [14] the test system is HeLa. As to the kind of experiment: Induction of apoptosis in human HeLa cells assessed as increase in Bax protein expression at 1 to 2.5 uM after 24 to 48 hrs by Western blotting analysis. In kind it is functional, cell-based.
Data set [15] concerns HeLa. As to the kind of experiment: Induction of apoptosis in human HeLa cells assessed as increase in Bak protein expression at 1 to 2.5 uM after 24 to 48 hrs by Western blotting analysis. In kind it is functional, cell-based.
In the next data set the target is Tubulin (Homo sapiens) (UniProt P68371+Q9H4B7+P0DPH7+P68366+Q13509+Q71U36+P04350+Q3ZCM7+P07437+P68363+Q9BQE3+Q6PEY2+Q13885+Q9BVA1+Q9BUF5). Nature of the data set: Inhibition of tubulin polymerization in human HeLa cells assessed as microtubule disruption at 2.5 to 5 uM after 24 hrs by immunofluorescence microscopy relative to untreated control. In kind it is cell-based. The procedure, abridged: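 HeLa cells exposed 24 h to 2.5 or 5.0 μM versus untreated; fixed in cold 4% formaldehyde 15 min, stained with anti-β-tubulin monoclonal (1:1000) and Alexa secondary (1:2000), DAPI counterstain; imaged by confocal microscopy at 20×.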

Data set [16] deals with HeLa. As to the kind of experiment: Cell cycle arrest in human HeLa cells assessed as accumulation at G2/M phase after 24 hrs by propidium iodide staining-based flow cytometry. In kind it is functional. The method in brief: (§2)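 HeLa cells in exponential growth (2.5 × 10^5) treated 24 h at various concentrations; ethanol-fixed (70%, ice-cold), lysed with RNase A/0.1% Triton X-100, PI-stained; DNA content by flow cytometry, phase percentages from DNA histograms.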
Background: Flow cytometry measures light scatter and fluorescence of single cells or particles in a stream.

The subject of data set [17] is HeLa. As to the kind of experiment: Cell cycle arrest in human HeLa cells assessed as reduction in S phase after 24 hrs by propidium iodide staining-based flow cytometry. The format is functional. The procedure, abridged:
as §2

The test system of data set [18] is HeLa. Nature of the data set: Induction of apoptosis in human HeLa cells at 0.62 to 5 uM after 24 to 48 hrs by Annexin V/FITC staining-based flow cytometry. The format is functional, cell-based. The procedure, abridged:
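HeLa cells treated 24 or 48 h at indicated concentrations, then stained with annexin-V-FITC plus PI; flow cytometry with 488 nm excitation, 525 and 585 nm emission; live, early/late apoptotic and necrotic populations distinguished; means of three independent experiments.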

In data set [19] the test system is HeLa. Nature of the data set: Induction of apoptosis in human HeLa cells assessed as caspase activation at 2.5 uM after 48 hrs in presence of pan-caspase inhibitor z-VAD.fmk. In kind it is functional, cell-based. The procedure, abridged: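 HeLa cells given 2.5 μM compound for 48 h with or without 100 μM z-VAD.fmk pan-caspase inhibitor; viability measured; means ± SEM of three independent experiments, Student's t-test.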

Data set [20] has as its system HeLa. As to the kind of experiment: Induction of apoptosis in human HeLa cells assessed as reduction in Bcl-2 protein expression at 1 to 2.5 uM by Western blotting analysis. The conditions noted are these: TDE = time-dependent effect. In kind it is functional, cell-based. The method in brief:
(§3)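 HeLa cells treated at indicated concentrations and times; washed in cold PBS, lysed 30 min at 0 °C, cleared at 15 000 × g; 20 μg protein resolved on 7.5–15% gradient SDS-PAGE, blotted to PVDF, primary antibodies 2 h room temperature, peroxidase secondary 60 min, ECL detection; β-actin reprobe for loading.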

The test system of data set [21] is HeLa. As to the kind of experiment: Induction of apoptosis in human HeLa cells assessed as caspase-3 activation after 24 to 48 hrs by Western blotting analysis. In kind it is functional, cell-based. The method in brief: as §3
Data set [22] relates to HeLa. Nature of the data set: Induction of apoptosis in human HeLa cells assessed as caspase-3 activation at 1 to 2.5 uM by Western blotting analysis. The format is functional, cell-based. The conditions noted are these: TDE = time-dependent effect. The method in brief:
as §3

The subject of data set [23] is HeLa. Nature of the data set: Induction of apoptosis in human HeLa cells assessed as PARP cleavage after 24 to 48 hrs by Western blotting analysis. In kind it is functional, cell-based. The procedure, abridged: as §3
The test system of data set [24] is HeLa. Nature of the data set: Induction of apoptosis in human HeLa cells assessed as PARP cleavage at 1 to 2.5 uM by Western blotting analysis. In kind it is functional, cell-based. The conditions noted are these: TDE = time-dependent effect. The method in brief:
as §3

Data set [25] deals with HeLa. Nature of the data set: Induction of apoptosis in human HeLa cells assessed as caspase-9 activation at 1 to 2.5 uM after 24 to 48 hrs by Western blotting analysis. In kind it is functional, cell-based. The procedure, abridged: as §3
Data set [26] has as its system HeLa. Nature of the data set: Induction of apoptosis in human HeLa cells assessed as caspase-8 activation at 1 to 2.5 uM after 24 to 48 hrs by Western blotting analysis. The format is functional, cell-based. The method in brief: as §3
For data set [27], the system named is HeLa. As to the kind of experiment: Induction of apoptosis in human HeLa cells assessed as reduction in Bcl-2 protein expression at 1 to 2.5 uM after 48 hrs by Western blotting analysis. In kind it is functional, cell-based. The method in brief:
as §3

The test system of data set [28] is HeLa. As to the kind of experiment: Induction of apoptosis in human HeLa cells assessed as reduction in Mcl-1 protein expression at 2.5 uM after 48 hrs by Western blotting analysis. The format is functional, cell-based. The method in brief:
as §3

Data set [29] deals with HeLa. As to the kind of experiment: Induction of DNA damage in human HeLa cells assessed as increase in gammaH2A.X protein expression at 1 to 2.5 uM after 48 hrs by Western blotting analysis. The format is functional, cell-based.
Data set [30] concerns HeLa. As to the kind of experiment: Induction of apoptosis in human HeLa cells assessed as GSH depletion after 24 hrs by CMFDA staining-based flow cytometry. In kind it is functional, cell-based. The method in brief: (§4)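 HeLa cells treated 24 h with compound, alone or with 100 μM NAC; harvested and loaded with 5 μM CMFDA, 30 min at 37 °C; intracellular GSH read as CMFDA fluorescence by flow cytometry; means ± SEM.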

The test system of data set [31] is HeLa. As to the kind of experiment: Induction of apoptosis in human HeLa cells assessed as GSH depletion at 1 to 2.5 uM after 24 hrs by CMFDA staining-based flow cytometry in presence of N-acetylcysteine. In kind it is functional, cell-based. The method in brief:
as §4

The subject of the next data set is L1210. As to the kind of experiment: Cytotoxicity against mouse L1210 cells. The format is functional, cell-based.

Calls of active or inactive are those of the source. The calls are words filed in the database; no cut-off is given here.

`C=C(Br)C(=O)Nc1cccc(/C=C/C(=O)Nc2ccc(N3CCOCC3)cc2)c1`: the IC50 (as a rule, the point on the concentration scale where inhibition reaches its midpoint) with HeLa [1] amounted to 430 nM; in the data set on HT-29, 1600 nM; in the data set on LoVo [2] it was 510 nM; in the data set on CCRF-CEM [3], 610 nM; in the data set on Jurkat it was 40 nM; in data set [4], 57 nM. Besides, the IC50 in the data set with MCF7 came to 2600 nM; in the data set with PBMC [5] it was 4000 nM; with PBMC [6], 500 nM; in data set [9] it was 1050 nM; in data set [10] it was 410 nM. The selectivity ratio in [7] and in data set [8] was 10 each time. Also, the “Ratio IC50” value with LoVo [11] was 2; in the data set on CCRF-CEM [12] it was 0.7. The inhibition entry on Tubulin (Bos taurus) and at Tubulin (Homo sapiens) was “inactive” throughout. Also, the result with HeLa [13], in the data set with HeLa [14], with HeLa [15], in the data set on HeLa [19], with HeLa [25] and in the data set on HeLa [31] was inactive. The Activity entry was “Dose-dependent effect” in the data set with HeLa [16]; “tde” in the data set with HeLa [20]; “Dose-dependent effect” with HeLa [21]; “tde” in the data set on HeLa [22]; “Dose-dependent effect” in the data set with HeLa [23]; “tde” in the data set with HeLa [24]. Besides, in the data set with HeLa [30], the Activity entry is “Dose-dependent effect”. In addition, the outcome in the data set with HeLa [17], in the data set with HeLa [18], with HeLa [26], with HeLa [27], in the data set with HeLa [28] and in the data set on HeLa [29] was Active.

In the case of `C=C(Br)C(=O)O`, in the data set with L1210, the IC50 is > 120000 nM.
